Measured values reported in ChEMBL document CHEMBL1153208, “Identification of a new class of small molecule C5a receptor antagonists” (Bioorg Med Chem Lett, 2010).

Experiments:
[1] = biological target: T1, C5a anaphylatoxin chemotactic receptor 1 (Homo sapiens, UniProt P21730); assay: Antagonist activity at human C5a receptor expressed in CHO cells co-expressed with Galpha16 assessed as inhibition of anaphylatoxin C5a-induced intracellular calcium accumulation after 10 mins by FLIPR assay; format: functional, cell-based
T1 sequence (P21730 whole entry): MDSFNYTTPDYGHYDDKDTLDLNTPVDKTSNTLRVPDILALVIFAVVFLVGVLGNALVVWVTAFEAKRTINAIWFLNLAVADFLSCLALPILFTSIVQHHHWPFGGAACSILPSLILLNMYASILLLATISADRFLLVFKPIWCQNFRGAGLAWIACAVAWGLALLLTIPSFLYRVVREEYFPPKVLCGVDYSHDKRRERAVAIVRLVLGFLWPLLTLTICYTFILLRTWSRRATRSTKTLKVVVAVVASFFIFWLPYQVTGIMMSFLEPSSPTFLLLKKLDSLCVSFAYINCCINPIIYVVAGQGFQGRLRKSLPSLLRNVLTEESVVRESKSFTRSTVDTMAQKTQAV

[2] = biological target: T1, C5a anaphylatoxin chemotactic receptor 1; assay: Agonist activity at human C5a receptor expressed in CHO cells co-expressed with Galpha16 assessed as effect on anaphylatoxin C5a-induced intracellular calcium accumulation after 10 mins by FLIPR assay; format: functional, cell-based
[3] = biological target: T1, C5a anaphylatoxin chemotactic receptor 1; assay: Displacement of [125I]human anaphylatoxin C5a from human C5a receptor expressed in CHO cells co-expressed with Galpha16 after 1 hr; format: cell-based
Method in brief: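 Intact CHO-Gα16-C5aR cells plated at 50,000/well in growth medium with 10% FBS the day before. Medium replaced by HBSS + 20 mM HEPES + 0.1% BSA. Compound added for 10 min at rt, then 0.6 nM 125I-hC5a for 1 h at rt. Cells washed eight times with PBS + 1 mM CaCl2 + 0.1% BSA on a harvester.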

[4] = biological target: T1, C5a anaphylatoxin chemotactic receptor 1; assay: Antagonist activity at C5a receptor in human PMNC assessed as inhibition of anaphylatoxin C5a-induced intracellular calcium accumulation after 10 mins by FLIPR assay; format: functional, cell-based
Method in brief: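 Human neutrophils purified from whole blood on a Ficoll gradient, resuspended in Ca3 dye and plated at 50,000 cells/well in HBSS + 20 mM HEPES + 0.1% BSA. After 1 h at 37 °C, 5% CO2, compound added for 10 min, then 10 nM hC5a. Calcium response recorded on FLIPR.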

[5] = biological target: T2, C-X-C chemokine receptor type 3 (Homo sapiens, UniProt P49682); assay: Inhibition of CXCR3 in human T cells; format: cell-based, T-cell
T2 sequence (P49682 whole entry): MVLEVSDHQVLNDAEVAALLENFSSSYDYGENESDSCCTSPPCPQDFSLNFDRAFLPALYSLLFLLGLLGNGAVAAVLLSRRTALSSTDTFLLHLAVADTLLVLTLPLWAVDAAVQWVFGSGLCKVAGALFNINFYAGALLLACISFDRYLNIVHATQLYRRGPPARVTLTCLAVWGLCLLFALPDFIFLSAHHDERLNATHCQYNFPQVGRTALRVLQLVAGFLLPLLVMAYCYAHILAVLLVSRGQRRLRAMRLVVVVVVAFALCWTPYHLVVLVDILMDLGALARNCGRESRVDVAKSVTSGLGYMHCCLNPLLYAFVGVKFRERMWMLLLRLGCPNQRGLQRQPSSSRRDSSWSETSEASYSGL

P2Y purinoceptor 2 = P2Y purinoceptor 2 (Homo sapiens, UniProt P41231); assay: Inhibition of human P2Y2 receptor expressed in CHO cells; format: cell-based
Blood = assay: Inhibition of anaphylatoxin C5a-induced PMNC shape changes in human whole blood treated 10 mins before anaphylatoxin C5a-induced challenge measured after 40 mins by FACS analysis; format: functional, tissue-based
Method in brief: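 Whole-blood assay. After stimulation, cells fixed with ice-cold 1% paraformaldehyde, then red cells lysed in ice-cold hypotonic buffer for 40 min on ice. Neutrophils gated by forward and side scatter on a flow cytometer. Shape change read as the rise in autofluorescence on the FL2-H channel.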

[6] = Inhibition of anaphylatoxin C5a-induced chemotaxis in human PMNC; format: functional
[7] = biological target: C-X-C chemokine receptor type 4 (Homo sapiens, UniProt P61073); assay: Inhibition of CXCR4 in human T cells; format: cell-based, T-cell
Sequence of C-X-C chemokine receptor type 4 (P61073 whole entry): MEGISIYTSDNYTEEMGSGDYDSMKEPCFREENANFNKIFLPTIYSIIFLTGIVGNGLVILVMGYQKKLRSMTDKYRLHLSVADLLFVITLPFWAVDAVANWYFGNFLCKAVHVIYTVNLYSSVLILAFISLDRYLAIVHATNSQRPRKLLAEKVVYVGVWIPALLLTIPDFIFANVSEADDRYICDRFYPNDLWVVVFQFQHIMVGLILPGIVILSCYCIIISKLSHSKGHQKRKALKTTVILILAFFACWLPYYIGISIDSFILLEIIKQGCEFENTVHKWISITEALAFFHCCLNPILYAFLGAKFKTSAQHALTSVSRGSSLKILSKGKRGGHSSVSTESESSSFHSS

Sequence of P2Y purinoceptor 2 (P41231 whole entry): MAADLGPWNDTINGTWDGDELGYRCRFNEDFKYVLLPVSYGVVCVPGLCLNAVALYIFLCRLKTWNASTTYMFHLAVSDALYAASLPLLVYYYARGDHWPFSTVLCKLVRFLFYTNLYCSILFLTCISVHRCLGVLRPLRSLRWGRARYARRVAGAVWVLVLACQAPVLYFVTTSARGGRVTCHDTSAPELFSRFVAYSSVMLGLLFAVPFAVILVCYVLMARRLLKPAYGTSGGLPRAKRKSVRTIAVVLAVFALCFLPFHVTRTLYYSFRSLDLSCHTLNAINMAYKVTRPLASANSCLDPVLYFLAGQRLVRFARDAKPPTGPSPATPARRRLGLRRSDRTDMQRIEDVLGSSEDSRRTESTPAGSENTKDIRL

Question: For `Cc1ccc(S(=O)(=O)N(C)c2ccc(Br)cc2C(=O)c2ccccc2)cc1`, which IC50 [1] is on record?
Answer: > 60 µM

Question: And the EC50 [2]?
Answer: > 60 µM

Question: What about the IC50 [3] of the same compound?
Answer: 14.6 µM

Question: For `Cc1ccc(S(=O)(=O)N(CCCN(c2ccccc2)S(=O)(=O)c2ccc(C)cc2)c2ccccc2)cc1`, which IC50 [4] is on record?
Answer: > 60 µM

Question: And the IC50 [1]?
Answer: > 60 µM

Question: Which IC50 [1] does the source give for `CC(=O)c1ccccc1N(C)S(=O)(=O)c1ccc(C)cc1` here?
Answer: > 60 µM

Question: And the EC50 [2]?
Answer: > 60 µM

Question: What about the IC50 [3] of the same compound?
Answer: > 60 µM

Question: For `Cc1ccc(S(=O)(=O)N(C)c2ccccc2C(=O)c2ccsc2)cc1`, which IC50 [4] is on record?
Answer: 0.4 µM

Question: And the IC50 [1]?
Answer: 0.6 µM

Question: What about the IC50 [5] of the same compound?
Answer: > 60 µM

Question: And the IC50 (P2Y purinoceptor 2)?
Answer: > 60 µM

Question: What about the IC50 (Blood) of the same compound?
Answer: > 60 µM

Question: And the EC50 [2]?
Answer: > 60 µM

Question: And the IC50 [6]?
Answer: > 60 µM

Question: What about the IC50 [3] of the same compound?
Answer: 1.7 µM

Question: What about the IC50 [7] of the same compound?
Answer: > 60 µM

Question: Which IC50 [4] does the source give for `Cc1ccc(S(=O)(=O)N(C)c2ccccc2N(C)S(=O)(=O)c2ccc(C)cc2)cc1` here?
Answer: 0.0067 µM

Question: What about the IC50 [1] of the same compound?
Answer: 0.2 µM

Question: And the IC50 [5]?
Answer: > 60 µM

Question: And the IC50 (P2Y purinoceptor 2)?
Answer: > 60 µM

Question: And the IC50 (Blood)?
Answer: 27 µM

Question: What about the EC50 [2] of the same compound?
Answer: > 60 µM

Question: And the IC50 [6]?
Answer: 5.7 µM

Question: What about the IC50 [3] of the same compound?
Answer: 0.2 µM

Question: And the IC50 [7]?
Answer: > 60 µM

Question: What does the source list for `Cc1ccc(S(=O)(=O)N2Cc3ccccc3CN(S(=O)(=O)c3ccc(C)cc3)c3ccccc32)cc1`?
Answer: IC50 [1]: > 60 µM; EC50 [2]: > 60 µM; IC50 [3]: > 60 µM

Question: With `C=CCN(c1ccccc1N(CC=C)S(=O)(=O)c1ccc(C)cc1)S(=O)(=O)c1ccc(C)cc1` as the compound, how does the IC50 [4] read?
Answer: 0.059 µM

Question: And the IC50 [1]?
Answer: 0.3 µM

Question: What about the IC50 [5] of the same compound?
Answer: > 60 µM

Question: What about the IC50 (P2Y purinoceptor 2) of the same compound?
Answer: > 60 µM

Question: And the EC50 [2]?
Answer: > 60 µM

Question: What about the IC50 [6] of the same compound?
Answer: 2.5 µM

Question: What about the IC50 [3] of the same compound?
Answer: 0.3 µM

Question: And the IC50 [7]?
Answer: > 60 µM

Question: For `Cc1ccc(S(=O)(=O)N(C)c2ccccc2C(=O)N2CCc3ccccc32)cc1`, which IC50 [1] is on record?
Answer: 38.3 µM

Question: What about the EC50 [2] of the same compound?
Answer: > 60 µM

Question: And the IC50 [3]?
Answer: 44.5 µM

Question: Which IC50 [1] does the source give for `CN(c1ccccc1N(C)S(=O)(=O)c1ccccc1)S(=O)(=O)c1ccccc1` here?
Answer: > 60 µM

Question: What about the EC50 [2] of the same compound?
Answer: > 60 µM

Question: And the IC50 [3]?
Answer: > 60 µM

Question: With `Cc1ccc(S(=O)(=O)N2CCN(S(=O)(=O)c3ccc(C)cc3)CC2)cc1` as the compound, how does the IC50 [4] read?
Answer: > 60 µM

Question: What about the IC50 [1] of the same compound?
Answer: > 60 µM

Question: What does the source list for `Cc1ccc(S(=O)(=O)N(C)c2ccc(Cl)cc2C(=O)c2ccccc2)cc1`?
Answer: IC50 [1]: > 60 µM; EC50 [2]: > 60 µM; IC50 [3]: 8.7 µM

Question: Which results are given for `Cc1ccc(S(=O)(=O)N2CCN(S(=O)(=O)c3ccc(C)cc3)c3ccccc32)cc1`?
Answer: IC50 [1]: > 60 µM; EC50 [2]: > 60 µM; IC50 [3]: > 60 µM
